According to ChEMBL document CHEMBL2040723, “1,4-dioxane, a suitable scaffold for the development of novel M₃ muscarinic receptor antagonists” (J Med Chem, 2012):
The source made the active and inactive calls. The calls are words filed in the database; no cut-off is given here.

Key:
[1] = species: Cavia porcellus; experiment: Intrinsic activity at muscarinic M3 receptor in guinea pig ileum after 45 mins relative to bethanechol; type: tissue-based
Summary of the method: (§1)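 Guinea pig left atrium (M2) and ileum (M3) preparations. Intrinsic activity is the ratio of the compound's maximum response to the maximum response of bethanechol in that tissue. The pD2 is the −log of the agonist concentration giving 50% of the maximum response attainable in the tissue.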

[2] = Agonist potency at muscarinic M3 receptor in guinea pig ileum after 45 mins; type: functional, Cavia porcellus
Summary of the method: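 Isolated guinea pig ileum (M3) functional assay. pD2 is the −log of the agonist concentration giving 50% of the maximum response attainable in that tissue. Intrinsic activity is the ratio of the agonist's maximum response to that of bethanechol. Results are mean ± SEM of four to six independent experiments.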

[3] = species: Cavia porcellus; experiment: Intrinsic activity at muscarinic M2 receptor in guinea pig left atrium after 45 mins relative to bethanechol; type: tissue-based; settings: Cardiac atrium; summary of the method: as §1
[4] = Antagonist activity at muscarinic M3 receptor in guinea pig ileum assessed as dissociation constant after 45 mins; type: functional, Cavia porcellus
Summary of the method: (§2)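 Isolated guinea pig tissues: left atrium (M2), ileum (M3) and lung strips (putative M4). Antagonist dissociation constants were calculated by the Furchgott method and reported as pKB, as mean ± SEM of four to six independent experiments. Agonist reference for the tissue responses was bethanechol.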

[5] = Antagonist activity at muscarinic M2 receptor in guinea pig left atrium assessed as dissociation constant after 45 mins; type: functional, Cavia porcellus, Cardiac atrium; summary of the method: as §2
[6] = Antagonist activity at muscarinic M4 receptor in guinea pig lung strips assessed as dissociation constant after 45 mins; type: functional, Cavia porcellus; summary of the method: as §2
[7] = target: T1, Muscarinic acetylcholine receptor M4 (Homo sapiens, UniProt P08173); experiment: Displacement of [3H]N-methylscopolamine from human muscarinic M4 receptor expressed in CHO cells after 120 mins by scintillation counting; type: cell-based
T1 sequence (P08173 whole entry): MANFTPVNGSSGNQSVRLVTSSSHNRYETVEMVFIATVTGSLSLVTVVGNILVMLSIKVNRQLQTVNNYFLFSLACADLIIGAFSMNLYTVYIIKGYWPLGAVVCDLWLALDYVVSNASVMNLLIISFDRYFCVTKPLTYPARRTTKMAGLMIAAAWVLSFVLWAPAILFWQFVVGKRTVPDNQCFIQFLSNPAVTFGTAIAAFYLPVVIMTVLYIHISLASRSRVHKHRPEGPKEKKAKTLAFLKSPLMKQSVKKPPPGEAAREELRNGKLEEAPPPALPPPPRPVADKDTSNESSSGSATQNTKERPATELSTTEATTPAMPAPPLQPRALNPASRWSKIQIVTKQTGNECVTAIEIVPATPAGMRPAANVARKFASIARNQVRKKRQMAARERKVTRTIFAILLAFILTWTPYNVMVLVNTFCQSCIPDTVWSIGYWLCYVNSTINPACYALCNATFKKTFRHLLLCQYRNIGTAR

[8] = target: T2, Muscarinic acetylcholine receptor M2 (Homo sapiens, UniProt P08172); experiment: Displacement of [3H]N-methylscopolamine from human muscarinic M2 receptor expressed in CHO cells after 120 mins by scintillation counting; type: cell-based
T2 sequence (P08172 whole entry): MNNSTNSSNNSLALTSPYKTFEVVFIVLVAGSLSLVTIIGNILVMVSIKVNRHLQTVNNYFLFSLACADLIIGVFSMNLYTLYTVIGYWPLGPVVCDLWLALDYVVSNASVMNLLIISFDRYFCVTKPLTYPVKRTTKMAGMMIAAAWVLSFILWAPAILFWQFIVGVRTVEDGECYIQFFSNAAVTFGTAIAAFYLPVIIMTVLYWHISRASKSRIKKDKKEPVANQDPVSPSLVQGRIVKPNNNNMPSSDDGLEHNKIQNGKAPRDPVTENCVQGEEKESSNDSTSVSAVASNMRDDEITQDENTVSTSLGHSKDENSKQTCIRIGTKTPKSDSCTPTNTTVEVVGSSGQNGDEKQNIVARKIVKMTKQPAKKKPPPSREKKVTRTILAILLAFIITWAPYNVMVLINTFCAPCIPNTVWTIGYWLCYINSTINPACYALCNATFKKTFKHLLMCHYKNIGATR

[9] = target: T3, Muscarinic acetylcholine receptor M5 (Homo sapiens, UniProt P08912); experiment: Displacement of [3H]N-methylscopolamine from human muscarinic M5 receptor expressed in CHO cells after 120 mins by scintillation counting; type: cell-based
T3 sequence (P08912 whole entry): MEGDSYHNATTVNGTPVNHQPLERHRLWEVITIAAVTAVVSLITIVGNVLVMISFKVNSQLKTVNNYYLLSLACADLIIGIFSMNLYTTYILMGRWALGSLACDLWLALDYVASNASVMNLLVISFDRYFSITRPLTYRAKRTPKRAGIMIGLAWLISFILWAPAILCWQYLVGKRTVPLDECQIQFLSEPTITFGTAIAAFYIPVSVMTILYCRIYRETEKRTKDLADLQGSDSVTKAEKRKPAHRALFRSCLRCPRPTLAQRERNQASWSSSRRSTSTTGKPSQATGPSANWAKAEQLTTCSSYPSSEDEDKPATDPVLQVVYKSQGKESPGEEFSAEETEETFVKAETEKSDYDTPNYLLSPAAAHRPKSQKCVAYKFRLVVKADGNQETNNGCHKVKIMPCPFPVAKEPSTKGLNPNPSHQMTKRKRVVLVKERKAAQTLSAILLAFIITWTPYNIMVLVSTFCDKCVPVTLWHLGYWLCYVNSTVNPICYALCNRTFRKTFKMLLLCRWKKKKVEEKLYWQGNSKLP

[10] = system: Rattus norvegicus; experiment: Cardiovascular toxicity in anaesthetized Wistar rat assessed as changes in heart rate at 1 ug/kg, iv; type: organism-based; settings: in vivo, 0.001 mg/kg
[11] = system: Rattus norvegicus; experiment: Reduction in volume induced contraction of iv dosed anaesthetized Wistar rat urinary bladder assessed as inhibition of VIBC amplitudes relative to untreated control; type: functional
[12] = system: Rattus norvegicus; experiment: Reduction in volume induced contraction of iv dosed anaesthetized Wistar rat urinary bladder assessed as inhibition of AUC peaks from saline baseline; type: functional; settings: read-out: ID50 (the source's name)
[13] = system: Rattus norvegicus; experiment: Cardiovascular toxicity in anaesthetized Wistar rat assessed as changes in mean arterial pressure at 1 ug/kg, iv; type: organism-based, Artery; settings: in vivo, 0.001 mg/kg
[14] = Antagonist activity at muscarinic M1 receptor in rabbit vas deferens assessed as dissociation constant after 45 mins; type: functional, Oryctolagus cuniculus
[15] = species: Cavia porcellus; experiment: Antagonist activity at muscarinic M4 receptor in guinea pig lung strips up to 10 uM after 45 mins; type: functional
Summary of the method: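 Guinea pig lung strips (putative M4) were tested for agonist activity and then for antagonism at concentrations up to 10 μM. Dissociation constants (pKB) were calculated by the Furchgott method from four to six independent experiments.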

[16] = Agonist potency at muscarinic M2 receptor in guinea pig left atrium after 45 mins; type: functional, Cavia porcellus, Cardiac atrium
[17] = species: Cavia porcellus

SMILES | Intrinsic activity [1] | Intrinsic activity [3] | pKb [4] | pKb [5] | pKb [6] | Ki [7] | Ki [8] | Ki [9] | further results
C[C@H]1COC[C@@H](C[N+](C)(C)C)O1.[I-] | 1 | 1 |  |  |  |  |  |  | pD2 [2]: 7.34
C[N+]1(C)CCC(OC(=O)C(c2ccccc2)c2ccccc2)CC1.[I-] [4-DAMP] |  |  | 9.02 | 8 | 9.4 |  |  |  | 
C[N+](C)(C)C[C@@H]1COC[C@H](c2ccccc2)O1.[I-] (relative stereo) | 0 | 0 |  | 5.56 | 5.24 | 12.3 µM |  |  | 
C[N+](C)(C)CC1COCC(c2ccccc2)(c2ccccc2)O1.[I-] (racemic) | 0 | 0 | 8.34 | 8.21 | 7.77 |  | 0.00575 µM | 0.00437 µM | 
CN(C)C[C@H]1COCC(c2ccccc2)(c2ccccc2)O1.O=C(O)C(=O)O | 0 | 0 |  | 7.63 | 6.94 |  | 0.00977 µM | 0.00182 µM | 
CCN(CC)CC#CCOC(=O)C(O)(c1ccccc1)C1CCCCC1 (stereo not given) [OXYBUTYNIN] | 0 | 0 |  |  |  |  |  |  | Activity [10]: 7%; Imax [11]: 75%; ED50 [12]: 0.347 mg/kg; Activity [13]: 20%
C[N+](C)(C)C[C@@H]1COC[C@@H](C(c2ccccc2)c2ccccc2)O1 (relative stereo) |  |  |  |  |  | 17 µM | 79.4 µM | 31.6 µM | 
C[N+](C)(C)C[C@H]1COCC(c2ccccc2)(c2ccccc2)O1.[I-] | 0 | 0 | 8.52 | 7.31 | 6.7 |  | 0.00282 µM | 0.0017 µM | Activity [10]: 5%; Imax [11]: 96%; ED50 [12]: 0.201 mg/kg; pKb [14]: 8.86; Activity [13]: -12%
CN(C)C[C@@H]1COC(c2ccccc2)(c2ccccc2)O1.O=C(O)C(=O)O |  |  | 6.38 | 7.11 |  |  |  |  | 
COc1ccccc1CNCCCCCCNCCCCCCCCNCCCCCCNCc1ccccc1OC [METHOCTRAMINE] |  |  | 6.3 | 7.8 | 7.6 |  |  |  | 
CC[C@H]1COC[C@@H](C[N+](C)(C)C)O1.[I-] (relative stereo) | 1 | 1 |  |  |  | 25.1 µM | 6.31 µM | 26.3 µM | Activity [15]: inactive; pD2 [2]: 4.82; pD2 [16]: 5.62; pD2 [17]: inactive
CN(C)CC1COCC(c2ccccc2)(c2ccccc2)O1.O=C(O)C(=O)O (racemic) | 0 | 0 | 8.24 | 6.95 | 7.02 |  | 0.0166 µM | 0.00537 µM | Activity [10]: 4%; Imax [11]: 72%; ED50 [12]: 0.134 mg/kg; pKb [14]: 7.86; Activity [13]: -18%
C[N+](C)(C)C[C@@H]1COC[C@H](C(c2ccccc2)c2ccccc2)O1 (relative stereo) |  |  |  |  |  | 11.2 µM | 28.2 µM | 7.59 µM | 
CN(C)C[C@@H]1COCC(c2ccccc2)(c2ccccc2)O1.O=C(O)C(=O)O | 0 | 0 |  | 7 |  |  | 0.0955 µM | 0.0813 µM | 
CC[C@@H]1COC[C@@H](C[N+](C)(C)C)O1.[I-] (relative stereo) | 1 | 0.7 |  |  |  | > 100 µM | 18.2 µM | > 100 µM | Activity [15]: inactive; pD2 [2]: 5.19; pD2 [16]: 5.45; pD2 [17]: inactive
C[N+](C)(C)C[C@@H]1COCC(c2ccccc2)(c2ccccc2)O1.[I-] | 0 | 0 |  | 6.67 | 6.62 |  | 0.0331 µM | 0.107 µM | 
C[N+](C)(C)C[C@@H]1COC[C@@H](c2ccccc2)O1.[I-] (relative stereo) | 0 | 0 | <5 | 5.14 | <5 | 29.5 µM |  |  | 
